Six molecules from ChEMBL document CHEMBL4602632, “Synthesis and anti-Mycobacterium tuberculosis activity of imide-β-carboline and carbomethoxy-β-carboline derivatives” (Eur J Med Chem, 2020) can be followed below.

What all share (assay type): functional
Assay [1] concerns Mycobacterium tuberculosis. Put plainly: Antimycobacterial activity against Mycobacterium tuberculosis 3614 harbouring wild type KatG and InhA Ile21Thr mutant assessed as reduction in bacterial growth incubated for 7 days by resazurin dye based assay. The procedure, abridged:
(§1)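 REMA broth microdilution: DMSO stocks diluted in 7H9-OADC, standardized inoculum added, final 0.98 to 250 μg/mL; 7 days at 35 °C in normal atmosphere, then 0.01% resazurin and a further 24 h at 35 °C. Read visually. MIC is the lowest concentration preventing the blue-to-pink change. Three independent assays on different days; isoniazid reference, medium, sterility and growth ±2.5% DMSO controls.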

In assay [2] the test system is Mycobacterium tuberculosis. Put plainly: Antimycobacterial activity against Mycobacterium tuberculosis 71A harbouring KatG Ser315Thr mutant and wild type InhA assessed as reduction in bacterial growth incubated for 7 days by resazurin dye based assay. The essentials:
as §1

The test system of assay [3] is Mycobacterium tuberculosis. Put plainly: Antimycobacterial activity against Mycobacterium tuberculosis 19 harbouring KatG Ser315Thr mutant and wild type InhA assessed as reduction in bacterial growth incubated for 7 days by resazurin dye based assay. The procedure, abridged:
as §1

In assay [4] the test system is Mycobacterium tuberculosis. Put plainly: Antimycobacterial activity against Mycobacterium tuberculosis 73A harbouring KatG Ser315Thr mutant and wild type InhA assessed as reduction in bacterial growth incubated for 7 days by resazurin dye based assay. The procedure, abridged:
as §1
(Resazurin is reduced to fluorescent resorufin, in cell work by metabolically active cells.)

Assay [5] deals with Mycobacterium tuberculosis. Put plainly: Antimycobacterial activity against Mycobacterium tuberculosis 91 harbouring KatG Ser315Thr mutant and wild type InhA assessed as reduction in bacterial growth incubated for 7 days by resazurin dye based assay. The procedure, abridged:
as §1

In assay [6] the test system is Mycobacterium tuberculosis. Put plainly: Antimycobacterial activity against Mycobacterium tuberculosis BRF45 harbouring KatG Ser315Thr mutant and wild type InhA assessed as reduction in bacterial growth incubated for 7 days by resazurin dye based assay. The essentials:
as §1

Assay [7] has as its system Mycobacterium tuberculosis. Nature of the assay: Antimycobacterial activity against Mycobacterium tuberculosis BRF57 harbouring KatG Ser315Thr mutant and wild type InhA assessed as reduction in bacterial growth incubated for 7 days by resazurin dye based assay. The essentials:
as §1

The test system of assay [8] is Mycobacterium tuberculosis. Put plainly: Antimycobacterial activity against Mycobacterium tuberculosis BRF14 harbouring KatG Ser315Thr mutant and wild type InhA assessed as reduction in bacterial growth incubated for 7 days by resazurin dye based assay. The essentials: as §1
The subject of assay [9] is Mycobacterium tuberculosis. Nature of the assay: Antimycobacterial activity against Mycobacterium tuberculosis BRF16 harbouring KatG Ser315Thr mutant and wild type InhA assessed as reduction in bacterial growth incubated for 7 days by resazurin dye based assay. The procedure, abridged: as §1

Values after ≈ are worked out from the molar mass of the structure shown.

Broadly, the MIC is the least concentration at which growth counts as inhibited. With `O=C(NN1C(=O)CCC1=O)c1cc2c([nH]c3ccccc32)c(-c2ccc(F)cc2)n1`, the MIC in [1] is 155.43 µM (≈ 62.5 µg/mL); in assay [2] it was 310.86 µM (≈ 125 µg/mL); in assay [3] it was 155.43 µM (≈ 62.5 µg/mL); in assay [4], 77.72 µM (≈ 31.3 µg/mL); in assay [5], 310.86 µM (≈ 125 µg/mL); in assay [6], 77.72 µM (≈ 31.3 µg/mL). Also, the figures for the MIC in [7], in assay [8] and in assay [9] were 310.86 µM (≈ 125 µg/mL), 310.86 µM (≈ 125 µg/mL) and 62.5 µg/mL, respectively.

On to `O=C(NN1C(=O)c2ccccc2C1=O)c1cc2c([nH]c3ccccc32)c(-c2ccccc2)n1`, for which the MIC in assay [1] is 144.64 µM (≈ 62.5 µg/mL); in [2], 289.27 µM (≈ 125 µg/mL); in assay [3], 144.64 µM (≈ 62.5 µg/mL); in assay [4] it was 144.64 µM (≈ 62.5 µg/mL); in assay [5], 289.27 µM (≈ 125 µg/mL); in [6], 144.64 µM (≈ 62.5 µg/mL). Besides, the MIC stood at 289.27 µM (≈ 125 µg/mL) in [7], 289.27 µM (≈ 125 µg/mL) in [8] and 289.27 µM in assay [9].

In the case of `COC(=O)c1cc2c([nH]c3ccccc32)c(-c2ccc(N(C)C)cc2)n1`, the minimal inhibitory concentration (MIC) in assay [1] was 90.54 µM (≈ 31.3 µg/mL); in assay [2], above 724.32 µM; in assay [3], 90.55 µM (≈ 31.3 µg/mL); in assay [4] it was 90.54 µM (≈ 31.3 µg/mL); in [5], 180.36 µM (≈ 62.3 µg/mL); in assay [6] it was 90.54 µM (≈ 31.3 µg/mL). Besides, the values for the MIC in [7], in [8] and in [9] were 362.16 µM (≈ 125 µg/mL), 724.32 µM (≈ 250 µg/mL) and 362.16 µM, respectively.

For `O=C(NN1C(=O)c2ccccc2C1=O)c1cc2c([nH]c3ccccc32)c(-c2cccc([N+](=O)[O-])c2)n1`, the minimum inhibitory concentration (MIC) in assay [1] was 261.99 µM (≈ 125 µg/mL); in [2] it was above 523.99 µM; in assay [3] it was 261.99 µM (≈ 125 µg/mL); in assay [4] it was 261.99 µM (≈ 125 µg/mL); in [5], above 523.99 µM; in assay [6], 261.99 µM (≈ 125 µg/mL). The minimum inhibitory concentration (MIC) in assay [7] was above 523.99 µM; in assay [8] it was 523.99 µM (≈ 250 µg/mL); in assay [9], 261.99 µM.

Consider `NNC(=O)c1ccncc1` [ISONIAZID], for which the MIC in [1] was determined as 4 µM (≈ 0.549 µg/mL); in [2] it was 4 µM (≈ 0.549 µg/mL); in [3], 2 µM (≈ 0.274 µg/mL); in assay [4], 4 µM (≈ 0.549 µg/mL); in assay [5] it was 2 µM (≈ 0.274 µg/mL); in assay [6] it was 4 µM (≈ 0.549 µg/mL). Further, the minimum inhibitory concentration (MIC) in assay [7] turned out to be 4 µM (≈ 0.549 µg/mL); in [8], 8 µM (≈ 1.1 µg/mL); in [9] it was 8 µM.

On to `O=C(NN1C(=O)c2ccccc2C1=O)c1cc2c([nH]c3ccccc32)c(-c2ccc(F)cc2)n1`, for which the MIC in [1] amounted to 138.85 µM (≈ 62.5 µg/mL); in assay [2], 277.71 µM (≈ 125 µg/mL); in assay [3], 138.85 µM (≈ 62.5 µg/mL); in [4] it was 138.85 µM (≈ 62.5 µg/mL); in assay [5], 277.71 µM (≈ 125 µg/mL); in assay [6] it was 138.85 µM (≈ 62.5 µg/mL). The figures for the MIC in [7], in assay [8] and in [9] were 277.71 µM (≈ 125 µg/mL), 138.85 µM (≈ 62.5 µg/mL) and 138.85 µM, respectively.
